From ChEMBL document CHEMBL4715911, “Quest for a potent antimalarial drug lead: Synthesis and evaluation of 6,7-dimethoxyquinazoline-2,4-diamines” (Bioorg Med Chem, 2021) come the findings set out here.

A word on the inhibition in vivo: it is the change of the read-out against control, counted positive when it falls.

Test [1] has as its system Plasmodium berghei. Put plainly: Antimalarial activity against Plasmodium berghei NK65 infected in ICR mouse assessed as animal mean survival days at 63.7 mg/kg, po qd for 4 days (reference value: 6.2 day). The conditions noted are these: time 4 day. It is filed as functional.
Test [2] deals with Plasmodium berghei. Put plainly: Antimalarial activity against Plasmodium berghei NK65 infected in ICR mouse assessed as reduction in parasitemia at 63.7 mg/kg, po qd for 4 days by Diff-Quik staining based microscopic method (reference value: 0%). In kind it is functional. The conditions noted are these: 96 h, time 4 day.
Test [3] relates to Plasmodium berghei. The test is described as follows: Antimalarial activity against Plasmodium berghei NK65 infected in ICR mouse assessed as animal mean survival days at 57.2 mg/kg, po qd for 4 days (reference value: 6.2 +/- 0.5 day). In kind it is functional. The conditions noted are these: time 4 day.
The test system of test [4] is Plasmodium berghei. Put plainly: Antimalarial activity against Plasmodium berghei NK65 infected in ICR mouse assessed as reduction in parasitemia at 114.4 mg/kg, po qd for 4 days by Diff-Quik staining based microscopic method (reference value: 0%). In kind it is functional. The conditions noted are these: 96 h, time 4 day.
Test [5] has as its system Plasmodium berghei. The test is described as follows: Antimalarial activity against Plasmodium berghei NK65 infected in ICR mouse assessed as parasitemia at 57.2 mg/kg, po qd for 4 days by Diff-Quik staining based microscopic method (reference value: 28.4 +/- 10.2%). It is filed as functional. The conditions noted are these: time 4 day.
In test [6] the test system is Plasmodium berghei. Put plainly: Antimalarial activity against Plasmodium berghei NK65 infected in ICR mouse assessed as parasitemia at 114.4 mg/kg, po qd for 4 days by Diff-Quik staining based microscopic method (reference value: 28.4 +/- 10.2%). In kind it is functional. The conditions noted are these: time 4 day.
In test [7] the test system is Plasmodium berghei. The test is described as follows: Antimalarial activity against Plasmodium berghei NK65 infected in ICR mouse assessed as reduction in parasitemia at 57.2 mg/kg, po qd for 4 days by Diff-Quik staining based microscopic method (reference value: 0%). In kind it is functional. The conditions noted are these: 96 h, time 4 day.
Test [8] concerns Plasmodium berghei. Put plainly: Antimalarial activity against Plasmodium berghei NK65 infected in ICR mouse assessed as animal mean survival days at 114.4 mg/kg, po qd for 4 days (reference value: 6.2 +/- 0.5 day). In kind it is functional. The conditions noted are these: time 4 day.
Test [9] deals with Plasmodium berghei. The test is described as follows: Antimalarial activity against Plasmodium berghei NK65 infected in ICR mouse assessed as reduction in parasitemia at 59 mg/kg, po qd for 4 days by Diff-Quik staining based microscopic method (reference value: 0%). In kind it is functional. The conditions noted are these: 96 h, time 4 day.
Test [10] relates to Plasmodium berghei. Put plainly: Antimalarial activity against Plasmodium berghei NK65 infected in ICR mouse assessed as animal mean survival days at 59 mg/kg, po qd for 4 days (reference value: 6.2 day). It is filed as functional. The conditions noted are these: time 4 day.
Test [11] has as its system Plasmodium berghei. The test is described as follows: Antimalarial activity against Plasmodium berghei NK65 infected in ICR mouse assessed as animal mean survival days at 57 mg/kg, po qd for 4 days (reference value: 6.2 day). In kind it is functional. The conditions noted are these: time 4 day.
The subject of test [12] is Plasmodium berghei. Put plainly: Antimalarial activity against Plasmodium berghei NK65 infected in ICR mouse assessed as reduction in parasitemia at 57 mg/kg, po qd for 4 days by Diff-Quik staining based microscopic method (reference value: 0%). The conditions noted are these: 96 h, time 4 day. In kind it is functional.
In test [13] the test system is Plasmodium berghei. The test is described as follows: Antimalarial activity against Plasmodium berghei NK65 infected in ICR mouse assessed as reduction in parasitemia at 57.5 mg/kg, po qd for 4 days by Diff-Quik staining based microscopic method (reference value: 0%). In kind it is functional. The conditions noted are these: 96 h, time 4 day.
Test [14] deals with Plasmodium berghei. The test is described as follows: Antimalarial activity against Plasmodium berghei NK65 infected in ICR mouse assessed as parasitemia at 115 mg/kg, po qd for 4 days by Diff-Quik staining based microscopic method (reference value: 28.4 +/- 10.2%). In kind it is functional. The conditions noted are these: time 4 day.
Test [15] deals with Plasmodium berghei. The test is described as follows: Antimalarial activity against Plasmodium berghei NK65 infected in ICR mouse assessed as parasitemia at 57.5 mg/kg, po qd for 4 days by Diff-Quik staining based microscopic method (reference value: 28.4 +/- 10.2%). It is filed as functional. The conditions noted are these: time 4 day.
For test [16], the system named is Plasmodium berghei. Put plainly: Antimalarial activity against Plasmodium berghei NK65 infected in ICR mouse assessed as animal mean survival days at 115 mg/kg, po qd for 4 days (reference value: 6.2 +/- 0.5 day). In kind it is functional. The conditions noted are these: time 4 day.
The test system of test [17] is Plasmodium berghei. Put plainly: Antimalarial activity against Plasmodium berghei NK65 infected in ICR mouse assessed as animal mean survival days at 57.5 mg/kg, po qd for 4 days (reference value: 6.2 +/-0.5 day). In kind it is functional. The conditions noted are these: time 4 day.
For test [18], the system named is Plasmodium berghei. Put plainly: Antimalarial activity against Plasmodium berghei NK65 infected in ICR mouse assessed as reduction in parasitemia at 115 mg/kg, po qd for 4 days by Diff-Quik staining based microscopic method (reference value: 0%). In kind it is functional. The conditions noted are these: 96 h, time 4 day.
Test [19] relates to Plasmodium berghei. The test is described as follows: Antimalarial activity against Plasmodium berghei NK65 infected in ICR mouse assessed as reduction in parasitemia at 54.7 mg/kg, po qd for 4 days by Diff-Quik staining based microscopic method (reference value: 0%). In kind it is functional. The conditions noted are these: 96 h, time 4 day.
Test [20] relates to Plasmodium berghei. Put plainly: Antimalarial activity against Plasmodium berghei NK65 infected in ICR mouse assessed as mean survival days at 54.7 mg/kg, po for 4 days (reference value: 6.2 day). In kind it is functional. The conditions noted are these: time 4 day.
Test [21] relates to Plasmodium berghei. Put plainly: Antimalarial activity against Plasmodium berghei NK65 infected in ICR mouse assessed as animal mean survival days at 116.4 mg/kg, po qd for 4 days (reference value: 6.2 +/- 0.5 day). In kind it is functional. The conditions noted are these: time 4 day.
The test system of test [22] is Plasmodium berghei. Put plainly: Antimalarial activity against Plasmodium berghei NK65 infected in ICR mouse assessed as reduction in parasitemia at 116.4 mg/kg, po qd for 4 days by Diff-Quik staining based microscopic method (reference value: 0%). In kind it is functional. The conditions noted are these: 96 h, time 4 day.
Test [23] concerns Plasmodium berghei. Put plainly: Antimalarial activity against Plasmodium berghei NK65 infected in ICR mouse assessed as parasitemia at 58.2 mg/kg, po qd for 4 days by Diff-Quik staining based microscopic method (reference value: 28.4 +/- 10.2%). In kind it is functional. The conditions noted are these: time 4 day.
Test [24] deals with Plasmodium berghei. Put plainly: Antimalarial activity against Plasmodium berghei NK65 infected in ICR mouse assessed as parasitemia at 116.4 mg/kg, po qd for 4 days by Diff-Quik staining based microscopic method (reference value: 28.4 +/- 10.2%). In kind it is functional. The conditions noted are these: time 4 day.
The subject of test [25] is Plasmodium berghei. The test is described as follows: Antimalarial activity against Plasmodium berghei NK65 infected in ICR mouse assessed as reduction in parasitemia at 58.2 mg/kg, po qd for 4 days by Diff-Quik staining based microscopic method (reference value: 0%). In kind it is functional. The conditions noted are these: 96 h, time 4 day.
In test [26] the test system is Plasmodium berghei. Put plainly: Antimalarial activity against Plasmodium berghei NK65 infected in ICR mouse assessed as animal mean survival days at 58.2 mg/kg, po qd for 4 days (reference value: 6.2 +/-0.5 day). It is filed as functional. The conditions noted are these: time 4 day.
In test [27] the test system is Plasmodium berghei. Put plainly: Antimalarial activity against Plasmodium berghei NK65 infected in po dosed ICR mouse assessed as increase in mean survival days for administered for 4 days. In kind it is functional, organism-based. The conditions noted are these: dose 50-100 mg/kg, time 4.0 day. Summed up: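 Female ICR mice (25–27 g) infected via tail vein with 2×10^7 P. berghei NK65 parasitized RBC. Oral dosing in 0.5% methyl cellulose at 4 h post-infection, then days 1–3. Survival days recorded and mean survival days compared with vehicle controls. Student's t-test and Kaplan-Meier analysis applied. Mice without parasitemia at day 30 counted as cured.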

For the molecule `COc1cc2nc(Nc3ccncc3)nc(NC(C)c3ccccc3)c2cc1OC.Cl.Cl` (configuration not stated), the MSD in the test on Plasmodium berghei [1] stood at 8.3 days. For the same molecule, the inhibition in vivo at 63.7 mg/kg in the test on Plasmodium berghei [2] came to 6.6%.

Regarding `COc1cc2nc(N3CCCC3)nc(NC(C)c3ccccc3)c2cc1OC.Cl` (configuration not stated), the MSD in the test on Plasmodium berghei [3] stood at 12 days; in the test with Plasmodium berghei [8], 28.2 days. Further, the inhibition in vivo at 114.4 mg/kg in the test with Plasmodium berghei [4] is above 99%. The Activity in the test on Plasmodium berghei [5] was 2%; in the test on Plasmodium berghei [6], 0%. For the same molecule, the inhibition in vivo at 57.2 mg/kg with Plasmodium berghei [7] is 92.1%.

Regarding `COc1cc2nc(N3CCCC3)nc(NCc3cccnc3)c2cc1OC.Cl`, the inhibition in vivo at 59 mg/kg in the test with Plasmodium berghei [9] worked out at 80.3%. The MSD with Plasmodium berghei [10] was 8 days.

As for `CCCCCCCCNc1nc(N2CCCC2)nc2cc(OC)c(OC)cc12.Cl`, the MSD with Plasmodium berghei [11] was 6.7 days. Also, the inhibition in vivo at 57 mg/kg in the test on Plasmodium berghei [12] was determined as 48.8%.

With `COc1cc2nc(N3CCCC3)nc(Nc3ccccc3C)c2cc1OC.Cl`, in the test on Plasmodium berghei [13], the inhibition in vivo at 57.5 mg/kg is 53.9%. The Activity was found to be 11.6% in the test with Plasmodium berghei [14] and 14.7% with Plasmodium berghei [15]. Also, the MSD in the test with Plasmodium berghei [16] was determined as 14.5 days; with Plasmodium berghei [17], 7 days. The inhibition in vivo at 115 mg/kg with Plasmodium berghei [18] came to 63.8%.

With `COc1cc2nc(Nc3ccncc3)nc(Nc3ccccc3C)c2cc1OC.Cl`, the inhibition in vivo at 54.7 mg/kg in the test on Plasmodium berghei [19] stood at 60.8%. Besides, in the test on Plasmodium berghei [20], the MSD was determined as 7.3 days.

As to `CCCCNc1nc(N2CCCC2)nc2cc(OC)c(OC)cc12.Cl`, the figures for the MSD with Plasmodium berghei [21] and in the test on Plasmodium berghei [26] were 11.6 days and 17.5 days, respectively. The inhibition in vivo at 116.4 mg/kg with Plasmodium berghei [22] is above 99%. Besides, the Activity in the test on Plasmodium berghei [23] came to 1.5%; in the test on Plasmodium berghei [24] it was 0%. The inhibition in vivo at 58.2 mg/kg with Plasmodium berghei [25] amounted to 95.5%.

As for `COc1cc2nc(N3CCCC3)nc(NC(C)c3ccccc3)c2cc1OC` (configuration not stated), the Activity entry in the test with Plasmodium berghei [27] is “Dose dependent effect”.
